Converted amounts (≈) assume the structure as drawn.
What was measured:
[1] = Solubility of compound in phosphate buffer at pH 7 measured after 3 days; assay type: physicochemical; conditions: time 3 day
Outline: (§1)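 Solubility in aqueous buffer at pH 2 and pH 7, and in simulated gastric and intestinal fluids.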

[2] = Solubility of compound in phosphate buffer at pH 2 measured after 3 days; assay type: physicochemical; conditions: time 3 day; outline: as §1
[3] = Negative allosteric modulation of human GluN1a/GluN2A receptor expressed in CHO cells assessed as inhibition of glutamate and glycine-induced calcium flux preincubated for 5 mins followed by glutamate and glycine addition and measured after 5 mins by calcium 5 dye based FLIPR assay; assay type: cell-based
Outline: (§2)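 Tet-On CHO T-Rex cells expressing hGluN1a with GluN2A, 2B, 2C or 2D, plated at 20,000 cells/well and induced 24 h before the assay in the presence of ketamine. Cells loaded 1 h at room temperature with Calcium 5 dye, pH 7.4 HEPES buffer. Compound added 5 min, then glutamate (~EC80) plus 10 µM glycine for 5 min; FLIPR fluorescence normalized to control wells. Three independent runs in duplicate (two for some).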

[4] = Negative allosteric modulation of human GluN1a/GluN2C receptor expressed in CHO cells assessed as inhibition of glutamate and glycine-induced calcium flux preincubated for 5 mins followed by glutamate and glycine addition and measured after 5 mins by calcium 5 dye based FLIPR assay; assay type: cell-based; outline: as §2
[5] = target: Voltage-gated inwardly rectifying potassium channel KCNH2 (Homo sapiens, UniProt Q12809); assay: Inhibition of human ERG expressed in CHO cells measured after 5 mins by Qpatch method; assay type: cell-based
Voltage-gated inwardly rectifying potassium channel KCNH2, sequence (Q12809 whole entry): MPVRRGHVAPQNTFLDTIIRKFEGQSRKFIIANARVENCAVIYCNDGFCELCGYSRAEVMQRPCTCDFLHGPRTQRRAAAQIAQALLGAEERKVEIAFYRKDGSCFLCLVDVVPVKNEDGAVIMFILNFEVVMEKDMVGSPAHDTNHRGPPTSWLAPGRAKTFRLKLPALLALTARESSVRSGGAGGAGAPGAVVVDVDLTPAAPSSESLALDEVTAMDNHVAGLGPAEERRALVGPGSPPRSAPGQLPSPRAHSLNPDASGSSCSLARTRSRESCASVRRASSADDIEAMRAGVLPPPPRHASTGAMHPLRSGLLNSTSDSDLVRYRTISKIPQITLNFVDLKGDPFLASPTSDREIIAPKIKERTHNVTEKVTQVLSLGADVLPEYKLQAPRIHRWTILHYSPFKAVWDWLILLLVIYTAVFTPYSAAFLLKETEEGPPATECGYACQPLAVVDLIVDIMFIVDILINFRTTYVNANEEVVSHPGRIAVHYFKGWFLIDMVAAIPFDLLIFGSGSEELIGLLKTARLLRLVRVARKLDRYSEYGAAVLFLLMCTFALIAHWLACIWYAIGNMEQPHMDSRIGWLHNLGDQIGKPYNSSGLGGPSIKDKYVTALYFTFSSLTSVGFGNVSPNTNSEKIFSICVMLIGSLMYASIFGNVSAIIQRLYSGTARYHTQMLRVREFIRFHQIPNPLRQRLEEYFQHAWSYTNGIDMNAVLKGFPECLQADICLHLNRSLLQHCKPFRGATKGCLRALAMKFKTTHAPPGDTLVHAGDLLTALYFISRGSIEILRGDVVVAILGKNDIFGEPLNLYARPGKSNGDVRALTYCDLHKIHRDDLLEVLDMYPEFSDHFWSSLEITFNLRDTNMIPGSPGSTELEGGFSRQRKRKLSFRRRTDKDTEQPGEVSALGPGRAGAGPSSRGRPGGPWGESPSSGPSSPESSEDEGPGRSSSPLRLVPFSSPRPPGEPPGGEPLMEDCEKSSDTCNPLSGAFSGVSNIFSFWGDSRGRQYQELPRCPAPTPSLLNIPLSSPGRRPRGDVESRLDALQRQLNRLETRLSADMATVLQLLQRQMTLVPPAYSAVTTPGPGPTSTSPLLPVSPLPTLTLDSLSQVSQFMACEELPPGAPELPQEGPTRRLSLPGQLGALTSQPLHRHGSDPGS
Outline: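 CHO cells stably expressing hERG, whole-cell QPatch. Vehicle applied 5 min, then 0.3, 3.0, 10 and 30 µM in rising order, each concentration applied twice. Current measured after 5 min as the average of 3 voltage pulses; block taken relative to vehicle pretreatment, mean ± SEM.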

[6] = Negative allosteric modulation of human GluN1a/GluN2D receptor expressed in CHO cells assessed as inhibition of glutamate and glycine-induced calcium flux preincubated for 5 mins followed by glutamate and glycine addition and measured after 5 mins by calcium 5 dye based FLIPR assay; assay type: cell-based; outline: as §2
[7] = Protein binding in human plasma at 1 uM after 6 hrs by equilibrium dialysis method; assay type: ADME, cell-free; conditions: read-out: PPB (converted)
[8] = Ex vivo receptor occupancy at GluN2B in Sprague-Dawley rat assessed as 3-[3H] 1-(azetidin-1-yl)-2-[6-(4-fluoro-3-methyl-phenyl)pyrrolo[3,2-b]pyridin-1-yl]-ethanone labelling at 3 mg/kg, po measured after 2 hrs by autoradiography; assay type: functional
Outline: (§3)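 Rats dosed orally at 3 mg/kg in 20% HP-β-CD; brains taken at 0.5, 2 and 6 h. Ex vivo autoradiography of brain slices with the ³H pyrrolo[3,2-b]pyridine GluN2B tracer. Labelling expressed relative to matching brain areas of vehicle-treated animals; n=2, ± SEM.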

[9] = Metabolic stability in human liver microsomes assessed as extraction ratio at 1 uM after 5 to 60 mins in presence of NADPH by LC-MS/MS analysis; assay type: ADME, Microsome; conditions: time 5-60 min, read-out: ERH
Outline: (§4)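 Human and rat liver microsomes, run in duplicate; stability reported as microsomal extraction ratio.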

[10] = Tmax in Sprague-Dawley rat at 0.5 mg/kg, iv or 2.5 mg/kg, po using 30% SBE-beta-CD formulation by LC-MS/MS analysis; assay type: ADME, organism-based; conditions: in vivo
Outline: (§5)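 Rat PK at 0.5 mg/kg i.v. and 2.5 mg/kg p.o., vehicle 30% SBE-β-CD. n=3, values given as mean ± SD.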

[11] = Cmax in Sprague-Dawley rat at 0.5 mg/kg, iv or 2.5 mg/kg, po using 30% SBE-beta-CD formulation by LC-MS/MS analysis; assay type: ADME, organism-based; design: dose 2.5 mg/kg; conditions: in vivo
Outline: (§6)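 Rat IV/PO PK at 0.5 mg/kg IV and 2.5 mg/kg PO, dosed in 30% SBE-β-CD, n=3.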

[12] = Ex vivo receptor occupancy at GluN2B in Sprague-Dawley rat assessed as 3-[3H] 1-(azetidin-1-yl)-2-[6-(4-fluoro-3-methyl-phenyl)pyrrolo[3,2-b]pyridin-1-yl]-ethanone labelling at 3 mg/kg, po measured after 6 hrs by autoradiography; assay type: functional; outline: as §3
[13] = Tmax in Sprague-Dawley rat brain at 3 mg/kg, po by LC-MS/MS analysis; assay type: ADME, organism-based
Outline: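 Rats dosed orally at 3 mg/kg in 20% HP-β-CD. Brain concentrations were measured over a 6 h time course (0.5, 2, 6 h) alongside ex vivo GluN2B occupancy, n=2.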

[14] = Clearance in Sprague-Dawley rat at 0.5 mg/kg, iv using 30% SBE-beta-CD formulation by LC-MS/MS analysis; assay type: ADME, organism-based; conditions: in vivo; outline: as §6
[15] = Oral bioavailability in Sprague-Dawley rat at 2.5 mg/kg using 30% SBE-beta-CD formulation by LC-MS/MS analysis; assay type: ADME, organism-based; conditions: in vivo
Outline: (§7)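 Rats dosed 0.5 mg/kg i.v. and 2.5 mg/kg p.o., n=3 ± SD. Default vehicle is 20% HP-β-CD; one PK set used 1:1 PEG400/water and another 30% SBE-β-CD.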

[16] = Half life in Sprague-Dawley rat at 0.5 mg/kg, iv or 2.5 mg/kg, po using 30% SBE-beta-CD formulation by LC-MS/MS analysis; assay type: ADME, organism-based; conditions: in vivo; outline: as §7
[17] = Efflux ratio of apparent permeability across basolateral to apical side over apical to basolateral side in MDCK-MDR1 cells at 5 uM measured after 60 mins by LC-MS/MS analysis; assay type: ADME, cell-based, Canis lupus familiaris; conditions: dog
Outline: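 MDCK-MDR1 cells, passages 6-30, seeded at 3.4×10^5 cells/cm² and cultured 3 days. Test compound at 5 µM final (1% DMSO) in HBSS, pH 7.4, applied to the donor side. A→B and B→A runs at 37 °C for 60 min, in duplicate, quantified by LC/MS/MS. Efflux ratio taken as B-A/A-B; monolayer integrity checked by lucifer yellow.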

[18] = AUC (infinity) in Sprague-Dawley rat at 0.5 mg/kg, iv or 2.5 mg/kg, po using 30% SBE-beta-CD formulation by LC-MS/MS analysis; assay type: ADME, organism-based; design: dose 2.5 mg/kg; conditions: in vivo; outline: as §6
[19] = Displacement of 3-[3H] 1-(azetidin-1-yl)-2-[6-(4-fluoro-3-methyl-phenyl)pyrrolo[3,2-b]pyridin-1-yl]ethanone from GluN1a/GluN2B receptor in rat cortex membranes measured after 2 hrs by liquid scintillation counting method; assay type: cell membranes
Outline: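 Rat adult cortex was homogenized in 50 mM Tris pH 7.4, and membranes were washed by centrifugation. Membranes were incubated with the [3H] pyrrolopyridine tracer and test compound for 2 h at room temperature with shaking. Non-specific binding was defined with 10 µM CP-101,606. Bound tracer was separated by filtration on PEI-soaked GF/B filters and counted by liquid scintillation. Ki was obtained from a competition fit using tracer Kd; three independent runs in duplicate.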

[20] = Metabolic stability in rat liver microsomes assessed as extraction ratio at 1 uM after 5 to 60 mins in presence of NADPH by LC-MS/MS analysis; assay type: ADME, Microsome; conditions: time 5-60 min, read-out: ERH; outline: as §4
[21] = Volume of distribution at steady state in Sprague-Dawley rat at 0.5 mg/kg, iv or 2.5 mg/kg, po using 30% SBE-beta-CD formulation by LC-MS/MS analysis; assay type: ADME, organism-based; conditions: in vivo, read-out: Vdss; outline: as §5
[22] = Negative allosteric modulation of human GluN1a/GluN2B receptor expressed in CHO cells assessed as inhibition of glutamate and glycine-induced calcium flux preincubated for 5 mins followed by glutamate and glycine addition and measured after 5 mins by calcium 5 dye based FLIPR assay; assay type: cell-based; outline: as §2
[23] = Ex vivo receptor occupancy at GluN2B in Sprague-Dawley rat assessed as 3-[3H] 1-(azetidin-1-yl)-2-[6-(4-fluoro-3-methyl-phenyl)pyrrolo[3,2-b]pyridin-1-yl]-ethanone labelling at 3 mg/kg, po measured after 0.5 hrs by autoradiography; assay type: functional; outline: as §3
[24] = Cmax in Sprague-Dawley rat brain at 3 mg/kg, po after 2 hrs by LC-MS/MS analysis; assay type: ADME, organism-based; design: route oral, dose 3 mg/kg, time 2 hrs
Outline: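 Oral dose of 3 mg/kg in 20% HP-β-CD to rats. Brain concentration was measured alongside ex vivo GluN2B occupancy over a 6 h time course (0.5, 2 and 6 h), n=2.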

[25] = Half life in Sprague-Dawley rat at 0.5 mg/kg, iv or 2.5 mg/kg, po using 20% HP-beta-CD formulation by LC-MS/MS analysis; assay type: ADME, organism-based; conditions: in vivo; outline: as §7
[26] = Oral bioavailability in Sprague-Dawley rat at 2.5 mg/kg using 20% HP-beta-CD formulation by LC-MS/MS analysis; assay type: ADME, organism-based; conditions: in vivo; outline: as §7
[27] = Volume of distribution at steady state in Sprague-Dawley rat at 0.5 mg/kg, iv or 2.5 mg/kg, po using 20% HP-beta-CD formulation by LC-MS/MS analysis; assay type: ADME, organism-based; conditions: in vivo, read-out: Vdss
Outline: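 Rat PK at 0.5 mg/kg i.v. and 2.5 mg/kg p.o., vehicle 20% HP-β-CD. n=3, values given as mean ± SD.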

[28] = Cmax in Sprague-Dawley rat at 0.5 mg/kg, iv or 2.5 mg/kg, po using 20% HP-beta-CD formulation by LC-MS/MS analysis; assay type: ADME, organism-based; design: dose 2.5 mg/kg; conditions: in vivo
Outline: (§8)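 Rat PK with IV and PO dosing, n=3. The usual doses were 0.5 mg/kg IV and 2.5 mg/kg PO in 20% HP-β-CD. One compound was instead given at 0.1 mg/kg IV and 0.5 mg/kg PO.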

[29] = Clearance in Sprague-Dawley rat at 0.5 mg/kg, iv using 20% HP-beta-CD formulation by LC-MS/MS analysis; assay type: ADME, organism-based; conditions: in vivo; outline: as §8
[30] = Stability of compound in phosphate buffer at pH 7 assessed as drug decomposition measured after 24 h; conditions: pH 7, 24 h
[31] = Stability of compound in phosphate buffer at pH 2 assessed as drug decomposition measured after 24 h; conditions: pH 2, 24 h

| Structure (SMILES) | solubility at 72 h [1] [µM] | solubility at 72 h [2] [µM] | IC50 [5] [nM] | hepatic extraction ratio at 1 µM [9] | efflux ratio at 1 h, 5 µM [17] | Ki [19] [nM] | hepatic extraction ratio at 1 µM [20] | IC50 [22] [nM] | Stabilty [30] | Stabilty [31] | other results |
| --- | --- | --- | --- | --- | --- | --- | --- | --- | --- | --- | --- |
| O=C(Cn1c(=O)[nH]c2ncc(-c3cccc(C(F)(F)F)c3)cc21)NC1CC1 | < 4 | < 4 | > 10000 | – | – | – | – | – | – | – | IC50 [3]: > 10000 nM; IC50 [4]: > 10000 nM; IC50 [6]: > 10000 nM; fraction unbound at 6 h, 1 µM [7]: 0.004 |
| Cn1c(=O)n(CC(=O)N2CC(F)C2)c2cc(-c3ccc(C(F)(F)F)s3)cnc21 | < 4 | < 4 | > 10000 | < 0.3 | 3.7 | 21 | 0.17 | 71 | – | – | Occ [8]: 71%; Tmax [10]: 60 min; Cmax [11]: 1000 ng/mL; Occ [12]: 24%; Tmax [13]: 120 min; clearance [14]: 20 mL/min/kg; bioavailability [15]: 109%; half-life [16]: 54 min; AUC(0-inf) [18]: 3610 ng·h/mL; Vd [21]: 0.9 L/kg; Occ [23]: 74%; Cmax [24]: 728 ng/g |
| Cc1ccc(-c2cnc3c(c2)n(CC(=O)N2CCC2)c(=O)n3C)s1 | 48 (≈ 16.4 µg/mL) | 39 (≈ 13.4 µg/mL) | > 10000 | 0.56 | 3.2 | 44 | 0.78 | 25 | – | – | half-life [25]: 12 min; bioavailability [26]: 1%; Vd [27]: 1.1 L/kg; Cmax [28]: 6 ng/mL; clearance [29]: 114 mL/min/kg |
| Cn1c(=O)n(CC(=O)N2CCC2)c2cc(-c3cc(C(F)F)cs3)cnc21 | – | – | > 10000 | < 0.3 | 9.1 | 59 | 0.52 | 79 | Unstable | Unstable | – |
| Cn1c(=O)n(CC(=O)N2CCC2)c2cc(-c3ccc(C(F)F)s3)cnc21 | – | – | > 10000 | 0.46 | 5.8 | 19 | 0.58 | 6 | Unstable | Unstable | – |
